Measurements as given in PubChem BioAssay.
The source made the active and inactive calls.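 Rule for the calls, unless noted: active = NADPH fluorescence slope more negative than the mean of all samples by about 3 SD, 99.7% confidence; inactive = the rest.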 Where a SMILES comes first, the peptide text is derived from it. The star is where a group is joined. Boc = CC(C)(C)OC(=O)*

Columns and labels:
[1] = inhibitors of TNFa-induced NFkB p65 translocation, primary screen, imaging, HUVEC, MLSMR starter and 10KST1 sets (AID 438;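 active = inhibition above 20% together with a positive visual image hit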;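 note: compound added about 3h40 before a 20 min TNFalpha stimulation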;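 for inhibition: signal is the nuclear over cytoplasmic p65 intensity ratio per well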); settings: HUVEC TNFa-induced p65 nuclear translocation; cell count: measured here: nuclei count (cytotoxicity indicator), at 2.08 µM; inhibition: at 2 µM, stronger effect = higher value, 0% TNFa-plus-vehicle, 100% no-TNFa wells
[2] = reduction of polyQ htt aggregates in cells – imaging, exon1htt(103Q)mCFP cells, high-content imaging, primary screen (AID 483;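 active = visual image review flags a hit and inhibition of aggregation exceeds 20%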;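 note: compound exposure lasted 3 days before fixation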;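 for nuclei count: percent of the per-plate median nuclei count of sample wells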); settings: exon1htt(103Q)mCFP cell line, aggregate imaging, at 2 µM; inhibition of aggregation: stronger effect = higher value; nuclei count: measured here: cell count, toxicity
[3] = endothelial E-selectin expression blockers – imaging, HUVEC, immunofluorescence, MLSMR starter and 10KST1 sets, primary screen (AID 487;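 active = visually confirmed hit in the image check and inhibition above 20%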;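 for inhibition: signal is fraction of cell area covered by stained E-selectin grains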;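 for nuclei count: 100% = median nuclei count of all wells on the same plate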); settings: HUVEC TNFalpha-induced E-selectin immunofluorescence imaging, at 2 µM; inhibition: stronger effect = higher value; nuclei count: measured here: cell number, toxicity
[4] = biological target: Voltage-gated potassium channel subunit beta-2 (Rattus norvegicus) (UniProt P62483); experiment: inhibitors of rat Kvbeta2 reductase activity – biochemical, NADPH fluorescence, primary screen (AID 622;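 active = fluorescence slope higher than the sample average by over 3 SD, cut at about -0.22 in these data, passing the limit was not always enough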;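 note: slope of raw intensity against log time taken from 70 to 1610 s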); settings: recombinant KvBeta, 4-cyanobenzaldehyde reduction, at 10 µM, stronger effect = higher value
[5] = biological target: Voltage-gated potassium channel subunit beta-2 (Rattus norvegicus) (UniProt P62483); experiment: enhancers of rat Kvbeta2 NADPH turnover – biochemical, NADPH fluorescence, primary screen (AID 623); settings: Recombinant KvBeta, NADPH fluorescence decrease slope, 10 min; at 10 µM; stronger effect = lower value;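 note: fluorescence intensity change per second fitted from 20 to 320 s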
[6] = biological target: Muscarinic acetylcholine receptor M4 (Homo sapiens) (UniProt P08173); experiment: M4-linked GIRK flux change, two-sided – cell-based, HEK293 M4/GIRK, thallium flux, BTC-AM, M4 allosteric agonist project, primary screen (AID 625;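 active = fluorescence slope after compound addition differing from the mean of all tested samples at 99.7% confidence, mostly higher but some lower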;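 note: thallium influx through GIRK channels coupled to M4 in HEK293 cells with BTC-AM dye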); settings: at 10 µM, actives lie on both sides
Summary of the method: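 Material: M4/GIRK1/GIRK2 stable HEK293 cell line. Medium: pH 7.3 thallium assay buffer. Dosing: single compound concentration, 10 µM final. Schedule: 1 h dye loading, 2 min kinetic read. Measured by: kinetic fluorescence with BTC-AM dye. Read-out: post-addition slope, 15–24 s, of baseline-normalized fluorescence. Benchmarks: carbachol and DMSO controls.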

[7] = blockers of RIG-like receptor reporter activation – cell-based, Sendai virus stimulus, luciferase, 10K MLSCN set, TLR/RLR signaling modifier project, primary screen (AID 602276;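 active = inhibition at or above 50% at 10 µM; inactive = inhibition below 50%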;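 note: firefly luciferase from ISG56 promoter only with Renilla not read in this screen; 0% = Sendai virus plus DMSO and 100% = medium plus DMSO without virus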); settings: HEK293 RL24 IRF3 luciferase reporter, at 10 µM, stronger effect = higher value
[8] = TLR3 IRF3 reporter activation blockers – cell-based, poly I:C stimulus, luciferase, 10K MLSCN set, primary screen (AID 602277;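 active = inhibition of the reporter signal at or above 50%; inactive = inhibition below 50%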); settings: HEK293-TLR3 RL24 IRF3 luciferase reporter, at 10 µM, stronger effect = higher value

Chain of Muscarinic acetylcholine receptor M4 (Homo sapiens) (P08173 whole entry, looked up): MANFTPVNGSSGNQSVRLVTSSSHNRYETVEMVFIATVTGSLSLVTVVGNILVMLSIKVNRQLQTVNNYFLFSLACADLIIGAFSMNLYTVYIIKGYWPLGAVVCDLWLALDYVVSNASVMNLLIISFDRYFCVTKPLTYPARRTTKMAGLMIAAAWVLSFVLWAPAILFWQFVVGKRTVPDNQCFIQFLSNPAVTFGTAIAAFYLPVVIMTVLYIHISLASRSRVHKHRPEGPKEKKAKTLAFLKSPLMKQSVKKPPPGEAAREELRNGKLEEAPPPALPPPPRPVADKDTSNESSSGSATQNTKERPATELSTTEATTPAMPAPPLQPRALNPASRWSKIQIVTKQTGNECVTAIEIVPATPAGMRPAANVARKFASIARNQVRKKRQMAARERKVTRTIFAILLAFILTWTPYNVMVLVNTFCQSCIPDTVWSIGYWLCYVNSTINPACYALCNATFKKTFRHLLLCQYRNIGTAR
Chain of Voltage-gated potassium channel subunit beta-2 (Rattus norvegicus) (P62483 whole entry, looked up): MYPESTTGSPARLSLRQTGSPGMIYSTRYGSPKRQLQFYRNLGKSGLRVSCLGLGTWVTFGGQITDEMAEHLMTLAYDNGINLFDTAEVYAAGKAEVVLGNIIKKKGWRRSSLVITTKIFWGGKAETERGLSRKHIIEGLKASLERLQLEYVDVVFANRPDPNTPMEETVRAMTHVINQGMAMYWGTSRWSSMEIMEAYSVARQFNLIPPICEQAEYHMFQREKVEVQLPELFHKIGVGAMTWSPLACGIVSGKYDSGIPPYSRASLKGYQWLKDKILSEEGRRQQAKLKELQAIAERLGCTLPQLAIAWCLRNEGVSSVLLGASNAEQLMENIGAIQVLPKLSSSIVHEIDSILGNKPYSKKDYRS

| SMILES | cell count [1] | inhibition [1] | inhibition of aggregation [2] | nuclei count [2] [%] | inhibition [3] | nuclei count [3] [%] | fluorescence slope [4] | NADPH fluorescence slope [5] | fluorescence slope [6] | inhibition [7] | inhibition [8] |
| --- | --- | --- | --- | --- | --- | --- | --- | --- | --- | --- | --- |
| CC(=O)Nc1ccn(-c2ccccc2)n1 | 595 | 1.8% (inactive) | -0.5% (inactive) | 108 | -113% (inactive) | 136 | -0.584 (inactive) | -9.6e-06 (inactive) | 0.00818 (inactive) | -39.2% (inactive) | -34.3% (inactive) |
| COc1ccc(C2C(C(=O)c3sc(C)nc3C)=C(O)C(=O)N2CCN2CCOCC2)cc1 (stereo not drawn) | 438 | 4.5% (inactive) | 0.7% (inactive) | 107 | 31.3% (inactive) | 84.8 | -0.531 (inactive) | -5.5e-05 (inactive) | 0.00651 (inactive) | 4% (inactive) | 1.15% (inactive) |
| O=C1CCCc2c1cc(C(=O)NCc1ccco1)c(=O)n2-c1ccc(Cl)cc1 | 220 | 0.8% (inactive) | 5.3% (inactive) | 91.5 | 37.1% (inactive) | 80 | -0.52 (inactive) | -5.7e-05 (inactive) | 0.0047 (inactive) | 10.8% (inactive) | 3.62% (inactive) |
| CN(C)c1ccc(CNC2CC(C)(C)NC(C)(C)C2)cc1 | 334 | 2.4% (inactive) | -12.5% (inactive) | 106 | 20.8% (inactive) | 91.1 | -0.584 (inactive) | -4.8e-05 (inactive) | 0.00412 (inactive) | -0.582% (inactive) | 16.7% (inactive) |
| COc1cccc(-c2noc(CCC(=O)NC3CCCCC3)n2)c1 | 433 | -12.7% (inactive) | -6.8% (inactive) | 112 | -39.4% (inactive) | 108 | -0.461 (inactive) | -4.1e-05 (inactive) | 0.00539 (inactive) | 11% (inactive) | 15.2% (inactive) |
| C/C(CC(O)(/C=N/O)c1ccccc1)=N\O (stereo not drawn) | 343 | 2.4% (inactive) | 4% (inactive) | 97 | -60.1% (inactive) | 120 | -0.569 (inactive) | -5.8e-05 (inactive) | 0.00371 (inactive) | 14.3% (inactive) | 15.7% (inactive) |
| O=C(NC1CCCc2ccccc21)C1CCN(S(=O)(=O)c2cnc[nH]2)CC1 (stereo not drawn) | 529 | -10.3% (inactive) | -6.4% (inactive) | 98.8 | -6.8% (inactive) | 111 | -0.566 (inactive) | -2.6e-05 (inactive) | 0.00517 (inactive) | 4% (inactive) | 19.5% (inactive) |
| CCN1CCN(c2c(Cl)cccc2NC(=O)c2ccco2)CC1 | 248 | 10.6% (inactive) | -8.4% (inactive) | 77.9 | -12.4% (inactive) | 84.2 | -0.531 (inactive) | -2.5e-05 (inactive) | 0.00466 (inactive) | 1.94% (inactive) | 29.2% (inactive) |
| Cc1cc(C)c2nc(N)sc2c1 | 615 | 6.3% (inactive) | 31.1% (inactive) | 67.2 | 16% (inactive) | 107 | -0.281 (inactive) | -1.5e-05 (inactive) | 0.00618 (inactive) | -28.1% (inactive) | -46.7% (inactive) |
| Cn1c(Cc2csc(N)n2)nnc1SCC(=O)NC1CCCCC1 | 662 | -3.3% (inactive) | -15.2% (inactive) | 101 | 16.6% (inactive) | 91 | -0.479 (inactive) | 1.7e-05 (inactive) | 0.00433 (inactive) | 4.63% (inactive) | -2.17% (inactive) |
| COc1ccc(-c2nn(-c3ccccc3)cc2/C=N/n2cnnc2)cc1OC | 737 | 0.7% (inactive) | -17.1% (inactive) | 100 | -74.5% (inactive) | 108 | -0.464 (inactive) | -6.1e-05 (inactive) | 0.00596 (inactive) | 1.15% (inactive) | 1.32% (inactive) |
| CN(CC(=O)Nc1ccncc1)S(=O)(=O)c1ccccc1 | 351 | 4.9% (inactive) | 11.1% (inactive) | 108 | -141% (inactive) | 148 | -0.432 (inactive) | -7.6e-05 (inactive) | 0.00615 (inactive) | 14.3% (inactive) | 2.23% (inactive) |
| COc1ccc(-c2coc3c(CN4CCCCC4)c(O)c(CN4CCCCC4)c(O)c3c2=O)cc1 | 367 | -17% (inactive) | 8.6% (inactive) | 85.4 | -63.6% (inactive) | 103 | -0.566 (inactive) | -2.2e-05 (inactive) | 0.00504 (inactive) | 5.54% (inactive) | 32.3% (inactive) |
| CCOC(=O)CCC(=O)Nc1ccc(S(=O)(=O)N2CCCC2)cc1 | 720 | -3% (inactive) | 3.2% (inactive) | 98.3 | -15.9% (inactive) | 126 | -0.468 (inactive) | 2.8e-05 (inactive) | 0.00707 (inactive) | -1.78% (inactive) | 100% (active) |
| Cc1ccc2[nH]c(=O)c(CN(CCc3ccccc3)Cc3nnnn3CC3CCCO3)cc2c1 (stereo not drawn) | 676 | -10.2% (inactive) | 0.9% (inactive) | 105 | 75.6% (active) | 112 | -0.498 (inactive) | -7e-06 (inactive) | 0.00636 (inactive) | -7.83% (inactive) | -6.03% (inactive) |
| Cc1ccc(Oc2ccc(-c3nc(N)nc(N)n3)cc2)cc1 | 366 | -6% (inactive) | 9% (inactive) | 105 | -62.6% (inactive) | 125 | -0.547 (inactive) | -2.9e-05 (inactive) | 0.00425 (inactive) | 7.07% (inactive) | 11.6% (inactive) |
| O=C1NCCCc2c1no[n+]2[O-] | 381 | 5.3% (inactive) | 19.4% (inactive) | 54.8 | -31.3% (inactive) | 107 | -0.584 (inactive) | -6.4e-06 (inactive) | 0.00512 (inactive) | -17.2% (inactive) | 6.4% (inactive) |
| N#CCCn1cnc2ccccc21 | 332 | 5.6% (inactive) | 22.8% (inactive) | 99.2 | 63.2% (active) | 132 | -0.564 (inactive) | -2.5e-05 (inactive) | 0.0098 (inactive) | -0.285% (inactive) | 3.23% (inactive) |
| Cc1ccc(F)cc1NC(=O)Cc1nn(C)c(=O)c2ccccc12 | 247 | 0.9% (inactive) | 4.8% (inactive) | 93.3 | 17.2% (inactive) | 102 | -0.555 (inactive) | -2.8e-05 (inactive) | 0.00476 (inactive) | 7.41% (inactive) | -19% (inactive) |
| Cc1ccc(Nc2nnns2)cc1C | 758 | 5% (inactive) | -5% (inactive) | 105 | -52.7% (inactive) | 116 | -0.58 (inactive) | 1.4e-05 (inactive) | 0.00717 (inactive) | 6.92% (inactive) | 7.21% (inactive) |
| CC(C)CC(NC(=O)OC(C)(C)C)C(=O)NC(C(=O)NC(C)C(N)=O)C(C)C (stereo not drawn) (Boc-Leu-Val-Ala-NH2; configuration not given here) | 342 | 4.6% (inactive) | 4.4% (inactive) | 116 | -20.6% (inactive) | 117 | -0.573 (inactive) | -1.3e-05 (inactive) | 0.00562 (inactive) | -9.68% (inactive) | 17.1% (inactive) |
| CCN(c1ccccc1)S(=O)(=O)c1ccc(F)cc1C | 207 | 4.7% (inactive) | -4.7% (inactive) | 66.7 | -11.8% (inactive) | 119 | -0.58 (inactive) | -2.3e-05 (inactive) | 0.00509 (inactive) | 12.3% (inactive) | 22.6% (inactive) |
| COC(=O)c1cccc(NC(=O)NC2CCCN2S(=O)(=O)c2ccc(Cl)cc2)c1 (stereo not drawn) | 612 | -16.1% (inactive) | 2.9% (inactive) | 101 | -144% (inactive) | 141 | -0.392 (inactive) | -6.9e-05 (inactive) | 0.00559 (inactive) | 14% (inactive) | 20.5% (inactive) |
| C=CCc1cc(C(=O)N2CCCCC2)ccc1O | 442 | 3.4% (inactive) | 6.3% (inactive) | 99.5 | -96.3% (inactive) | 118 | -0.523 (inactive) | -0.000166 (inactive) | 0.00415 (inactive) | 5.94% (inactive) | -14% (inactive) |
| O=C(CN1C(=O)c2cccc3cccc1c23)Nc1ccccc1C(=O)NCc1ccco1 | 584 | -29.6% (inactive) | -3.5% (inactive) | 98.7 | -37.6% (inactive) | 105 | -0.0129 (inactive) | -5.3e-06 (inactive) | 0.00606 (inactive) | 8.08% (inactive) | 13.4% (inactive) |
| COc1ccc(C2CC(=O)c3cnc(NC(=O)c4ccccc4OC)nc3C2)c(OC)c1 (stereo not drawn) | 434 | -6.7% (inactive) | 15% (inactive) | 94.2 | -80.1% (inactive) | 107 | -0.459 (inactive) | 0.000189 (inactive) | 0.00664 (inactive) | 14.1% (inactive) | 6.68% (inactive) |
| COc1cc(C(N)=O)ccc1OCc1ccccc1 | 364 | 14% (inactive) | -5.1% (inactive) | 107 | -51.6% (inactive) | 110 | -0.472 (inactive) | -7.2e-06 (inactive) | 0.00562 (inactive) | -12.9% (inactive) | -32.5% (inactive) |
| CCOC(=O)c1cnc(-n2nc(C)cc2C)nc1Nc1cccc(C(C)=O)c1 | 634 | -25.9% (inactive) | -14% (inactive) | 104 | 15.1% (inactive) | 111 | -0.567 (inactive) | -1.4e-05 (inactive) | 0.00544 (inactive) | -13.6% (inactive) | -13% (inactive) |
